Reference: ChEMBL document CHEMBL1144664, “Design, synthesis, and SAR of new pyrrole-oxindole progesterone receptor modulators leading to 5-(7-fluoro-3,3-dimethyl-2-oxo-2,3-dihydro-1H-indol-5-yl)-1-methyl-1H-pyrrole-2-carbonitrile (WAY-255348)” (J Med Chem, 2008)
Activity calls are given as the source filed them. The rule behind the calls is not given here.

What was measured:
[1] = Half life in Sprague-Dawley rat at 0.5 mg/kg, iv; assay type: ADME, organism-based; set-up: dose 0.5 mg/kg, route intravenous; conditions: in vivo
Procedure, shortened: (§1)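 Female Sprague–Dawley rats dosed as 1-in-4 cassette or discrete studies. iv in DMSO/PEG200 20:80; po in aqueous 2% Tween 80/0.5% methyl cellulose. Parameters reported: C0, Cmax, t1/2, plasma clearance, Vss, AUC0-inf and %F.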

[2] = Plasma clearance in cynomolgus monkey at 1 mg/kg, iv; assay type: ADME, organism-based, Macaca fascicularis; set-up: dose 1 mg/kg, route intravenous
[3] = Drug level in cynomolgus monkey at […], iv; assay type: ADME, organism-based, Macaca fascicularis; set-up: dose 0.25 mg/kg, route intravenous; conditions: in vivo
[4] = Oral bioavailability in cynomolgus monkey at 5 mg/kg; assay type: ADME, organism-based, Macaca fascicularis; conditions: in vivo
[5] = Half life in cynomolgus monkey at 1 mg/kg, iv; assay type: ADME, organism-based, Macaca fascicularis; set-up: dose 1 mg/kg, route intravenous; conditions: in vivo
[6] = target: T1, Estrogen receptor (Homo sapiens) (UniProt P03372); assay: Antagonist activity at human ER ligand binding domain expressed in african green monkey COS7 cells in presence of 17-beta-estradiol by Gal4 hybrid assay; assay type: cell-based; conditions: COS-7
T1 sequence (whole entry): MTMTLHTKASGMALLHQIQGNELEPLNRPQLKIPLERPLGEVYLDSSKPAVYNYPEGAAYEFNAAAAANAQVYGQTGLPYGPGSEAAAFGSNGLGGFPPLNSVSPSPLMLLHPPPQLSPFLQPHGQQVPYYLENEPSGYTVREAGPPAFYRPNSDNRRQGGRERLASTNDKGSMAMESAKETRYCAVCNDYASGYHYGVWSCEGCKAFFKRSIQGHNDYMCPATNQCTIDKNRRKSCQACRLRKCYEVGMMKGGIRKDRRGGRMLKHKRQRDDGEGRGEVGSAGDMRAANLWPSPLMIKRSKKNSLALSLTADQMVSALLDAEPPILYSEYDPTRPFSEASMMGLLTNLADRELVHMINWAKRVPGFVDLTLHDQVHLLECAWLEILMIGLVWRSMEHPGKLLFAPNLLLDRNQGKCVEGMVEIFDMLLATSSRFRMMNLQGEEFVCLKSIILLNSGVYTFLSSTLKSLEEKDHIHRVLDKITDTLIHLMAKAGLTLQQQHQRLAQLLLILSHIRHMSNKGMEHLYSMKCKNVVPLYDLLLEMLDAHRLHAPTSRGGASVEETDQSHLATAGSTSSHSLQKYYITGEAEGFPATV
Procedure, shortened: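 Gal4-steroid receptor LBD fusion plasmid plus GAL4_UAS (5 copies, E1b TATA)-luciferase reporter, 50 ng/well each, transfected 16 h into COS-7 cells grown in phenol red-free DMEM with 10% charcoal/dextran-treated FBS. Compound treatment 20 h, then luciferase read-out. Antagonist mode uses 3 nM aldosterone (hMR) or 5 nM 17β-estradiol (hER). Values are the average of at least duplicate determinations.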

[7] = Cmax in Sprague-Dawley rat at 5 mg/kg, po; assay type: ADME, organism-based; set-up: dose 5 mg/kg, route oral; conditions: in vivo; procedure, shortened: as §1
Cynomolgus monkey = assay: Inhibition of ovulation in cynomolgus monkey assessed as basal level of progesterone at 10 mg/kg; assay type: functional, organism-based; set-up: dose 10 mg/kg; conditions: Macaca fascicularis
Procedure, shortened: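 Normally cycling cynomolgus monkeys dosed orally, daily at 1, 3 or 10 mg/kg (n=4–6) or vehicle (n=2), in 2% Tween 80/0.5% methylcellulose for 30 days from cycle day 2. Serum sampled three times weekly; progesterone measured by radioimmunoassay to detect a luteal-phase rise as the sign of ovulation.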

Cn1c(C#N)ccc1-c1cc(F)c2c(c1)C(C)(C)C(=O)N2
half-life [1]: 9.5 h | clearance [2]: 7 mL/min/kg | C0 [3]: 178 ng/mL | bioavailability [4]: 49% | half-life [5]: 7.8 h | Activity [6]: inactive | Cmax [7]: 414 ng/mL | Activity (Cynomolgus monkey): Active
